Measurements of several laboratories.
Each line is one published result; the experiments were not run side by side.
Organism: Mycobacterium tuberculosis
Read-out: microbial growth

With `CC1CC(C)(C)CC2(C1)SC(C)C(=O)N2NC(=O)c1[nH]c2ccc(Cl)cc2c1-c1ccccc1` (stereo not drawn) the MIC was 1000 µM (ATCC27294 H37RV).
`Nc1ccc(C(=O)O)c(O)c1` gave an MIC of 0.125 µg/mL (broth dilution; H37RV).
`O=C1C(=NNc2nc(-c3ccccc3)cs2)C(N=Cc2ccc(O)cc2O)=NN1c1ccccc1` gave an MIC of 6.25 µg/mL (resazurin; H37RV).
`NNC(=O)c1ccncc1` gave an MIC of 0.05 µg/mL (resazurin; H37RA; 14 days).
For `COC(=O)c1cc(-c2cccc(NC(=O)Nc3ccc(Cl)c(C(F)(F)F)c3)c2)on1`, the MIC was over 64 µg/mL (ATCC27294 H37RV; 7 days).
`NNC(=O)c1ccncc1` has an MIC of 0.14 µM (W4).
`O=[N+]([O-])c1cn2c(n1)OC[C@@H](OCc1ccc(N3CCCCC3)nc1)C2` has an MIC of 0.4 to 0.8 µg/mL (H37RV).
`COC(=O)c1cc(-c2cccc(NC(=S)Nc3ccccc3)c2)on1` gave an MIC of 2 µg/mL (ATCC27294 H37RV; 7 days).
For `CC1SC2(CCC(c3ccccc3)CC2)N(NC(=O)c2[nH]c3ccc(Cl)cc3c2-c2ccccc2)C1=O` (stereo not drawn), the MIC was 7.8 µM (ATCC27294 H37RV).
For `CO[C@H]1/C=C/O[C@@]2(C)Oc3c(C)c(O)c4c(O)c(c(/C=N/N5CCN(C)CC5)c(O)c4c3C2=O)NC(=O)/C(C)=C\C=C\[C@H](C)[C@H](O)[C@@H](C)[C@@H](O)[C@@H](C)[C@H](OC(C)=O)[C@@H]1C`, the MIC was 0.85 µg/mL (H37RV).
`CCOC(=O)c1nnn(-c2cccc(NC(=O)Nc3ccc(Cl)c(Cl)c3)c2)c1C` gave an MIC of 16 µg/mL (ATCC27294 H37RV; 7 days).
`O=C1C(=NNc2nc(-c3ccccc3)cs2)C(N=Cc2ccccc2)=NN1c1ccccc1` has an MIC of 6.25 µg/mL (resazurin; H37RV).
`[H]/N=C(/N)N[C@H]1[C@H](O)[C@@H](O)[C@H](O[C@@H]2O[C@@H](C)[C@](O)(C=O)[C@H]2O[C@@H]2O[C@@H](CO)[C@H](O)[C@@H](O)[C@@H]2NC)[C@@H](N/C(N)=N\[H])[C@@H]1O` has an MIC of 1.5 µM (H37RV; 5 days).
The MIC of `COC(=O)c1cc(-c2cccc(NC(=O)Nc3ccc(C)c(Cl)c3)c2)on1` is reported as 16 µg/mL (ATCC27294 H37RV; 7 days).
`Cc1ccc(C)n1-c1ccc(-c2nnco2)cc1` gave an MIC of 4 µg/mL (broth dilution; H37RV; 21 days).
`O=C(C1CCCN(S(=O)(=O)c2ccc([N+](=O)[O-])cc2)C1)N1CCN(C(c2ccc(F)cc2)c2ccc(F)cc2)CC1` (stereo not drawn) gave an MIC of over 25 µg/mL (ATCC27294 H37RV).
With `C=C[C@@H](O)C#CC#C[C@@H](O)/C=C\CCCCCCC` the MIC was 26.7 µg/mL (resazurin; ATCC27294 H37RV; 7 days).
For `CCCC1CCC2(CC1)SCC(=O)N2NC(=O)c1[nH]c2ccc(Cl)cc2c1-c1ccccc1` (stereo not drawn), the MIC was 31 µM (ATCC27294 H37RV).
`CC1=NN(CNc2ccc(O)cc2)C(=O)C1=NNn1c(-c2ccccc2)nc2ccccc2c1=O` gave an MIC of 53.5 µM (resazurin; H37RV).
`COc1nc2ccc(Br)cc2cc1[C@@H](c1ccccc1)[C@@](O)(CCN(C)C)c1cccc2ccccc12` has an MIC of 0.51 µM (resazurin; H37RV; 14 days).
The MIC of `O=C(CCNS(=O)(=O)c1ccccc1[N+](=O)[O-])N1CCN(C(c2ccc(F)cc2)c2ccc(F)cc2)CC1` is reported as over 25 µg/mL (ATCC27294 H37RV).
`CNC(=O)c1cc(Oc2ccc(NC(=O)Nc3ccc(Cl)c(C(F)(F)F)c3)cc2)ccn1` gave an MIC of 25 µM (H37RV).
For `COC(=O)c1cc(-c2cccc(NC(=O)Nc3cccc(Cl)c3Cl)c2)on1`, the MIC was 0.5 µg/mL (ATCC27294 H37RV; 7 days).
For `Cc1ccn2c(C(=O)NCc3ccc(S(F)(F)(F)(F)F)cc3)c(C)nc2c1`, the MIC was 0.25 µM (H37RV; 5 days).
For `C[C@H]1O[C@H](O[C@H]2CC[C@H](n3ccc(NC(=O)c4ccc(NC(=O)[C@@](C)(N)CO)cc4)nc3=O)O[C@@H]2C)[C@H](O)[C@@H](O)[C@@H]1N(C)C`, the MIC was 0.8 µM (H37RA).
The MIC of `Cc1cc(N)c2ccccc2[n+]1CCCCCCCCCC[n+]1c(C)cc(N)c2ccccc21` is reported as 1.2 µg/mL (broth dilution).
For `COC(=O)c1cc(-c2cccc(NC(=S)Nc3cccc(Br)c3)c2)on1`, the MIC was 8 µg/mL (ATCC27294 H37RV; 7 days).
For `Cc1ccc(C)n1-c1ccc(C(=O)NNC=O)cc1`, the MIC was 4 µg/mL (broth dilution; H37RV; 21 days).
For `COC(=O)c1cc(-c2cccc(NC(=S)NC3CCCCC3)c2)on1`, the MIC was 2 µg/mL (ATCC27294 H37RV; 7 days).
The MIC of `Cc1c(Cc2ccccc2Cl)c(=O)n2c([nH]c3ccccc32)c1C#N` is reported as over 128 µg/mL (broth dilution; H37RV).
`CCCC1CCC2(CC1)SC(C)C(=O)N2NC(=O)c1[nH]c2ccc(Cl)cc2c1-c1ccccc1` (stereo not drawn) has an MIC of 1000 µM (ATCC27294 H37RV).
`O=[N+]([O-])c1ccc(/C(O)=C/C(=S)S)cc1` has an MIC of 7.8 µg/mL (H37RA).
`NNC(=O)c1ccncc1` gave an MIC of 0.03 µg/mL.
`O=C(NC(=O)c1cc2c(F)cc(F)cc2[nH]1)c1cccc(Cl)c1` gave an MIC of over 96 µM (resazurin; H37RV).
The MIC of `C[C@H]1COc2c(N3CCN(C)CC3)c(F)cc3c(=O)c(C(=O)O)cn1c23` is reported as 0.12 µg/mL (resazurin; H37RA; 14 days).
`CC[C@@H](CO)NCCN[C@@H](CC)CO` has an MIC of 1 µg/mL (ATCC27294 H37RV; 7 days).
For `N#Cc1cc(C(F)(F)F)cc2c(=O)nc(N3CCN(CC4CCC4)CC3)sc12`, the MIC was over 2 µM (resazurin; H37RV).
`COc1cc(C=NC2=NN(c3ccccc3)C(=O)C2=NNc2nc(-c3ccccc3)cs2)ccc1O` gave an MIC of 12.5 µg/mL (resazurin; H37RV).
`Cc1ccc2nc(C)c(C(=O)NCc3cccc(S(F)(F)(F)(F)F)c3)n2c1` has an MIC of 0.2 µM (H37RV; 5 days).
For `CC(C)[C@H]1CO[C@]23CCN(Cc4ccc(OC(F)(F)F)cc4)C[C@H]2CCC(=O)N13`, the MIC was 0.17 µM (resazurin; H37RV; 7 days).
`Cc1ccc(C)n1-c1ccc(-c2nnc(S)s2)cc1` has an MIC of 1 µg/mL (broth dilution; H37RV; 21 days).
With `Cc1c(Cc2ccc(F)cc2F)c(=O)n2c([nH]c3ccccc32)c1C#N` the MIC was 1 µg/mL (broth dilution; H37RV).
